The results in this text go back to the RNAGym collection of RNA variant scans (doi:10.1126/science.aae0568).

This sample holds only a part of the variants without activity.

To fix the notation:
B1: tRNA (parent)
chain: GUUCCGUUGGCGUAAUGGUAACGCGUCUCCCUCCUAAGGAGAAGACUGCGGGUUCGAGUCCCGUACGGAACG

The series covers variants of B1. The series is described as follows: yeast fitness relative to wild type (ratio to wild type); higher = fitter; tRNA-Arg(CCU), competitive growth, 37 C, YPD. In outline:
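Changes in genotype frequencies gave Darwinian fitness relative to wild type. Frequencies were read by 100-nucleotide paired-end sequencing of gene amplicons before and after pooled Saccharomyces cerevisiae strains, carrying tRNA-Arg(CCU) gene variants at the native locus, were competed in YPD at 37°C for 24 hours in six replicates. A genotype was kept only with ≥ 100 starting reads, and estimates < 0.5 were set to 0.5.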
C22U C31G C49U: the yeast fitness worked out at 0.552. Regarding C22U C46U G51C, the yeast fitness is no more than 0.5. For C22G U47C the value was 0.89; for C22G U47G, 0.597. For C22G U47A the value was 0.754. The value for C22U A36G was 0.948; that for C22U A40U was 0.642. Turning to C22U A40C, the yeast fitness stood at 0.7. Take C22U C27U A57G: the yeast fitness was 0.53. As to C22U C33G C60U C62G, the yeast fitness was 0.594. For C22U A37C G44A G63C the value was no more than 0.5; for C22G U32G, 0.626; for C22G U32C, 1. The value for C22U A36C A65U G67C was no more than 0.5; that for C22U C29U C33U A37C C55A was 0.615; that for C22G U35C G50C was no more than 0.5.

With C22U C31G G38A U47A C62U, the yeast fitness was no more than 0.5. The value for C22G G63A was 0.891; that for C22G G23C C27A U28C U32C was no more than 0.5.

Consider C22G G23C C27A U28C G67A A70G, for which the yeast fitness was no more than 0.5. As for C22U A42G C61U, the yeast fitness was 0.612. For C22U C27G C66U A69U the value was no more than 0.5; for C22U C55A A65G C66U, 0.585; for C22U C29G C33U C61U A69C, no more than 0.5.

With C22G C49U C66U, the yeast fitness was 0.666. The value for C22U C30G U54C C62G A65U was no more than 0.5. C22U A40G C61U U64G A69U: the yeast fitness is no more than 0.5.

In the case of C22U C29G A40C A57C, the yeast fitness was no more than 0.5. For C22U C31A C60G the value was no more than 0.5; for C22U C31A C60U, no more than 0.5. The value for C22U A40U A57U A69U was no more than 0.5; that for C22U C30U C55G was no more than 0.5.

Regarding C22G U35A A57G C62A, the yeast fitness was determined as 0.567. For C22U C33G C34A A43C C55U, the yeast fitness is no more than 0.5. As for C22U A45C G50A, the yeast fitness amounted to 0.698. For C22G U47A U54A C61G the value was no more than 0.5; for C22G U32C U54A G68A, no more than 0.5.

Consider C22U A36G C55A, for which the yeast fitness is no more than 0.5. In the case of C22G U47A C49U, the yeast fitness came to 0.638. As for C22U A43G A57U, the yeast fitness stood at 0.59. The value for C22U C29U C33U A37C A43U C55A was no more than 0.5; that for C22G G50U A57G was no more than 0.5; that for C22U C66U A69U was 0.6.

Take C22G C61G C62U: the yeast fitness is no more than 0.5. For C22U C27U G56A the value was 0.51; for C22G G23A, 0.644. The value for C22G C46U G50A was 0.719; that for C22U C34G A36U U47C A65C was no more than 0.5. For C22G C60A C62U the value was 0.589; for C22G G23C A43C G50C, no more than 0.5; for C22U C30U A57C, 0.528. Regarding C22U C24U G50C, the yeast fitness was determined as 0.618. With C22U A37G A45U G52A, the yeast fitness is 0.588. On to C22U C46G C49A G56A C60A A70C, for which the yeast fitness was found to be 0.534. For C22U C30U A42G C61A, the yeast fitness is 0.584. With C22U C24A A42U C61U, the yeast fitness is 0.562.

For C22G C31U, the yeast fitness came out at 1. The value for C22G G58C was 0.971; that for C22U C29U A37U was no more than 0.5; that for C22U C29U G41A C62G was no more than 0.5.

On to C22U A43U C55G C61U, for which the yeast fitness stood at 0.659. For C22U C31G A43U C49U C60A A70G the value was no more than 0.5. On to C22G C34U C46A, for which the yeast fitness was no more than 0.5. Turning to C22G G25A C61U, the yeast fitness is 0.647. For C22U C46G C49A U54C G56A C60A A70C the value was no more than 0.5.

With C22G G51A C60U A70U, the yeast fitness is 0.637. The value for C22U C24A G25U A42G was no more than 0.5; that for C22U C31G U53A was no more than 0.5; that for C22G C34U C49U C55G C62U was no more than 0.5. The value for C22U C27U C33A C60U C62G was 0.558. For C22G C61U G68A the value was no more than 0.5. On to C22U C33G G41C, for which the yeast fitness was no more than 0.5. The value for C22G C31U U59G was 0.539. For C22U C55G A70C the value was 0.558; for C22G U32C G38C C60U, no more than 0.5. The value for C22U C31G C33A G38A U47A was no more than 0.5.

In the case of C22U C34G G39A C49U, the yeast fitness is no more than 0.5. For C22U C33G C55G the value was 0.537; for C22G C34G A40C A69U, 0.769. Take C22U C33G C34A A43C A65U: the yeast fitness is no more than 0.5. Take C22G C55U A57U: the yeast fitness is no more than 0.5. For C22U C27U A37G the value was 0.643; for C22U C49A A69G, no more than 0.5.

As for C22G G38C C60U, the yeast fitness was no more than 0.5. With C22G C60G, the yeast fitness was 0.621. For C22U A37G G48C the value was 0.54.

Turning to C22U C24G C61A, the yeast fitness stood at 0.53. With C22U C33U C34A G38C, the yeast fitness is no more than 0.5.

On to C22U A43U C49U C55G C61U, for which the yeast fitness turned out to be 0.534. For C22U A36G G51C the value was no more than 0.5. C22U A43C: the yeast fitness stood at 0.712. The value for C22U C24G U28A A45C G51A A57C C61U was no more than 0.5; that for C22G G25A G50U was 0.593; that for C22U A45G G58C was 0.608. For C22U C34G G39A the value was no more than 0.5; for C22U C29A A65U, no more than 0.5; for C22G C31U G56A, 1.16. Consider C22U C24G C55U A65G, for which the yeast fitness was no more than 0.5. The value for C22U C34U A36U U53C was no more than 0.5; that for C22U C34G was 0.597.

C22U C46A: the yeast fitness was determined as 0.975.

For the variant C22U C46G, the yeast fitness was 0.835. The value for C22U C46U was 0.995. In the case of C22U C29G, the yeast fitness came to 0.657. Turning to C22U C30U U47A C62U, the yeast fitness was no more than 0.5. For C22U C27G A40C the value was 0.55.

Consider C22G U35A U47C C55U A69C, for which the yeast fitness turned out to be 0.542. For C22U C61G A69G the value was 0.574. In the case of C22G G23C A42U, the yeast fitness is 0.573. The value for C22G G41C G52A was no more than 0.5; that for C22G C55A was 0.712. Take C22G C55G: the yeast fitness was 0.585.

With C22G G52A U64C, the yeast fitness was 0.537. The value for C22U C29G C34G A42U U54C G56A was no more than 0.5; that for C22U C24A G56A A70U was no more than 0.5; that for C22G G58C C61U was 0.616. The value for C22U C31G U35A C49U C66U G67A was no more than 0.5. The value for C22G G23A G38A G68C was 0.572; that for C22U C30G G52A was 0.514. In the case of C22G G38C C55G, the yeast fitness is no more than 0.5. Take C22U C66A: the yeast fitness is 0.716. Turning to C22U C66U, the yeast fitness was 0.762.

As to C22G U54A C55U C66A, the yeast fitness was no more than 0.5. For C22U C33U G52A C66U the value was no more than 0.5; for C22G G39C, 0.823.

C22G G39A: the yeast fitness worked out at 0.773. For C22U C30U U47C U54A the value was no more than 0.5; for C22U A43C U53C C62G, no more than 0.5; for C22U A45U C49A, no more than 0.5. For C22G C33G G51A the value was no more than 0.5; for C22U C24G C30U G44A G56A, no more than 0.5; for C22U C24U C60G, no more than 0.5. The value for C22U C34U C60G A69G was 0.58; that for C22U A37U G50C C66U was 0.697.

Consider C22U A65G, for which the yeast fitness is 0.835.

As to C22U A65C, the yeast fitness amounted to 0.708.

In the case of C22U A65U, the yeast fitness turned out to be 0.748. The value for C22U A37U G52C C61G C66A was no more than 0.5; that for C22G G23C A43C G50C A70U was 0.517; that for C22U A70U was 0.842. Regarding C22G G56A, the yeast fitness amounted to 1.07. C22G G39A A70G: the yeast fitness stood at 0.599. C22G G44C U53A: the yeast fitness was no more than 0.5. For C22U C27G A57C the value was no more than 0.5. For C22U C24G A69C the value was 0.539; for C22U C46A C61U, no more than 0.5.

Take C22G C66A: the yeast fitness worked out at 0.704.

As to C22G C49U G56A, the yeast fitness was 0.797. On to C22G U47C G50A, for which the yeast fitness was no more than 0.5.

Take C22U C30A C31U: the yeast fitness was no more than 0.5. For the variant C22G G41A C61G, the yeast fitness was no more than 0.5. For C22G U28C C31G the value was 0.6; for C22U C24G A65U, no more than 0.5; for C22G C34U A69U, 0.573. As to C22U C46G C55A, the yeast fitness was no more than 0.5. For C22G C33U A42U A43G C61A the value was no more than 0.5; for C22U C49A, 0.682; for C22U C24G C34U A37G G44A, no more than 0.5. Take C22U C33U A42U G52C A57C A65C: the yeast fitness was no more than 0.5. For C22G G52A C55U the value was no more than 0.5; for C22G G50A U59C, no more than 0.5.

For C22U C60G A70G, the yeast fitness is no more than 0.5. On to C22U G23A C61A, for which the yeast fitness came to 0.58.

Regarding C22G C49U A65G, the yeast fitness came to 0.785. As for C22U A36U C49U G58C, the yeast fitness was 0.575. For C22U G23A C66G G67A the value was no more than 0.5; for C22U C27U C33A, no more than 0.5.
